What all share (format): functional
The test system of assay [1] is Phytophthora infestans. As to the kind of experiment: Fungicidal activity against Phytophthora infestans infected second leaf-stage of tomato plant at 50 mg/l applied as spray after 4 days under green house conditions relative to control.
Assay [2] relates to Blumeria graminis. Kind of assay: Fungicidal activity against Blumeria graminis infected first-leaf stage of barley plant at 50 mg/l applied as spray under green house conditions relative to control.
Assay [3] has as its system Botrytis cinerea. Kind of assay: Fungicidal activity against Botryotinia fuckeliana infected first-leaf stage of cucumber plant at 50 mg/l applied as spray after 4 to 5 days under green house conditions relative to control.
The subject of assay [4] is Pyricularia grisea. Kind of assay: Fungicidal activity against Magnaporthe grisea infected second leaf stage of rice plant at 50 mg/l applied as spray after 5 days under green house conditions relative to control.
Assay [5] concerns Puccinia recondita. As to the kind of experiment: Fungicidal activity against Puccinia recondita infected first leaf stage of wheat plant at 50 mg/l applied as spray after 10 days under green house conditions relative to control.
The subject of assay [6] is Rhizoctonia solani. As to the kind of experiment: Fungicidal activity against Rhizoctonia solani infected in third leaf stage of rice plant at 50 mg/l applied as spray after 5 days under green house conditions relative to control.
Assay [7] deals with Rhizoctonia solani. As to the kind of experiment: Fungicidal activity against Rhizoctonia solani infected in third leaf stage of rice plant at 1000 mg/l applied as spray after 5 days under green house conditions relative to control. In a few lines:
(§1)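 Rice at third leaf (three plants/pot) sprayed with sample in DMSO/Tween 20 (250 µg/mL) water; after 1 day inoculated by injecting at plant base R. solani inoculum (7-day wheat bran culture at 25 °C, macerated 500 g/L water). Held 5 days in lit chamber at 28 °C. Control value from diseased area against Tween-sprayed controls; triplicate.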

The subject of assay [8] is Phytophthora infestans. As to the kind of experiment: Fungicidal activity against Phytophthora infestans infected second leaf-stage of tomato plant at 1000 mg/l applied as spray after 4 days under green house conditions relative to control.
Assay [9] concerns Botrytis cinerea. As to the kind of experiment: Fungicidal activity against Botryotinia fuckeliana infected first-leaf stage of cucumber plant at 1000 mg/l applied as spray after 4 to 5 days under green house conditions relative to control.
Assay [10] has as its system Puccinia recondita. Kind of assay: Fungicidal activity against Puccinia recondita infected first leaf stage of wheat plant at 1000 mg/l applied as spray after 10 days under green house conditions relative to control. The essentials:
(§2)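 Whole-plant greenhouse spray assay: sample dissolved in DMSO, diluted in water with Tween 20 (250 µg/mL), 50 mL sprayed over two pots; plants held 1 day before inoculation with P. recondita; controls got Tween 20 solution. Control value = (untreated − treated disease area)/untreated × 100; three replicates.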

For assay [11], the system named is Blumeria graminis. As to the kind of experiment: Fungicidal activity against Blumeria graminis infected first-leaf stage of barley plant at 1000 mg/l applied as spray under green house conditions relative to control. In a few lines: (§3)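 Barley at fully expanded first leaf (four plants/pot) sprayed with test material (DMSO stock diluted in water with Tween 20 at 250 µg/mL), greenhouse 1 day, then dusted with E. graminis conidia from infected barley (8 treated pots per source pot). Controls got Tween 20 solution. Control value = (untreated − treated disease area)/untreated × 100; triplicate.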

For assay [12], the system named is Rhizoctonia solani. Kind of assay: Fungicidal activity against Rhizoctonia solani infected in third leaf stage of rice plant at 500 mg/l applied as spray after 5 days under green house conditions relative to control.
The subject of assay [13] is Blumeria graminis. Kind of assay: Fungicidal activity against Blumeria graminis infected first-leaf stage of barley plant at 500 mg/l applied as spray under green house conditions relative to control.
The subject of assay [14] is Botrytis cinerea. Kind of assay: Fungicidal activity against Botryotinia fuckeliana infected first-leaf stage of cucumber plant at 500 mg/l applied as spray after 4 to 5 days under green house conditions relative to control.
Assay [15] has as its system Pyricularia grisea. As to the kind of experiment: Fungicidal activity against Magnaporthe grisea infected second leaf stage of rice plant at 1000 mg/l applied as spray after 5 days under green house conditions relative to control. In a few lines: (§4)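 Rice at second leaf (three plants/pot) sprayed with sample (DMSO, diluted in water with 250 µg/mL Tween 20), greenhouse 1 day. Inoculated with conidia (1 × 10^6 spores/mL), 24 h at 25 °C and 100% RH, then 5 days lit at 26 ± 2 °C and 85% RH. Severity scored; control value from diseased area against Tween-sprayed controls; triplicate.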

In assay [16] the test system is Pyricularia grisea. As to the kind of experiment: Fungicidal activity against Magnaporthe grisea infected second leaf stage of rice plant at 500 mg/l applied as spray after 5 days under green house conditions relative to control. In a few lines: as §4
Assay [17] relates to Phytophthora infestans. Kind of assay: Fungicidal activity against Phytophthora infestans infected second leaf-stage of tomato plant at 500 mg/l applied as spray after 4 days under green house conditions relative to control.
The test system of assay [18] is Puccinia recondita. Kind of assay: Fungicidal activity against Puccinia recondita infected first leaf stage of wheat plant at 500 mg/l applied as spray after 10 days under green house conditions relative to control. In a few lines: as §2
Assay [19] deals with Pyricularia grisea. Kind of assay: Fungicidal activity against Magnaporthe grisea infected second leaf stage of rice plant at 250 mg/l applied as spray after 5 days under green house conditions relative to control. The essentials:
as §4

Assay [20] relates to Phytophthora infestans. As to the kind of experiment: Fungicidal activity against Phytophthora infestans infected second leaf-stage of tomato plant at 125 mg/l applied as spray after 4 days under green house conditions relative to control.
Assay [21] concerns Rhizoctonia solani. Kind of assay: Fungicidal activity against Rhizoctonia solani infected in third leaf stage of rice plant at 125 mg/l applied as spray after 5 days under green house conditions relative to control. The essentials: as §1
In assay [22] the test system is Puccinia recondita. Kind of assay: Fungicidal activity against Puccinia recondita infected first leaf stage of wheat plant at 125 mg/l applied as spray after 10 days under green house conditions relative to control. In a few lines: as §2
Assay [23] has as its system Pyricularia grisea. As to the kind of experiment: Fungicidal activity against Magnaporthe grisea infected second leaf stage of rice plant at 125 mg/l applied as spray after 5 days under green house conditions relative to control. The essentials:
as §4

The test system of assay [24] is Botrytis cinerea. Kind of assay: Fungicidal activity against Botryotinia fuckeliana infected first-leaf stage of cucumber plant at 250 mg/l applied as spray after 4 to 5 days under green house conditions relative to control. In a few lines: (§5)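 Cucumber at first leaf (one plant/pot) sprayed with sample in DMSO/Tween 20 (250 µg/mL) water; controls Tween 20 solution. After 1 day, leaf-sprayed with B. cinerea conidia (1 × 10^6 spores/mL; 15-day PDA culture, 20 °C), held 4-5 days at 20 °C. Control value calculated from diseased area against untreated plants; three replicates.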

Assay [25] relates to Rhizoctonia solani. As to the kind of experiment: Fungicidal activity against Rhizoctonia solani infected in third leaf stage of rice plant at 250 mg/l applied as spray after 5 days under green house conditions relative to control. The essentials: as §1
Assay [26] has as its system Blumeria graminis. As to the kind of experiment: Fungicidal activity against Blumeria graminis infected first-leaf stage of barley plant at 125 mg/l applied as spray under green house conditions relative to control.
For assay [27], the system named is Phytophthora infestans. As to the kind of experiment: Fungicidal activity against Phytophthora infestans infected second leaf-stage of tomato plant at 250 mg/l applied as spray after 4 days under green house conditions relative to control.
For assay [28], the system named is Botrytis cinerea. As to the kind of experiment: Fungicidal activity against Botryotinia fuckeliana infected first-leaf stage of cucumber plant at 125 mg/l applied as spray after 4 to 5 days under green house conditions relative to control. In a few lines: as §5
The test system of assay [29] is Blumeria graminis. Kind of assay: Fungicidal activity against Blumeria graminis infected first-leaf stage of barley plant at 250 mg/l applied as spray under green house conditions relative to control. The essentials:
as §3

The subject of assay [30] is Puccinia recondita. As to the kind of experiment: Fungicidal activity against Puccinia recondita infected first leaf stage of wheat plant at 250 mg/l applied as spray after 10 days under green house conditions relative to control. The essentials: as §2

The structures appear in SMILES notation.

For `CN(C)S(=O)(=O)N(SC(F)(Cl)Cl)c1ccccc1` [DICHLOFLUANID], the Activity in the assay with Phytophthora infestans [1] stood at 0%; in the assay with Blumeria graminis [2] it was 0%; with Botrytis cinerea [3] it was 92%; in the assay on Pyricularia grisea [4] it was 0%; in the assay on Puccinia recondita [5], 0%; with Rhizoctonia solani [6], 0%.

In the case of `N#Cc1c(Cl)c(Cl)c(Cl)c(C#N)c1Cl` [CHLOROTHALONIL], the Activity with Phytophthora infestans [1] was 95%; in the assay with Blumeria graminis [2] it was 0%; with Botrytis cinerea [3], 0%; in the assay on Pyricularia grisea [4], 0%; with Puccinia recondita [5], 0%; with Rhizoctonia solani [6], 0%.

For the compound `CC1(C)C2CCC1(C)C(O)C2` (stereo not drawn) [BORNEOL], the Activity with Rhizoctonia solani [7], with Phytophthora infestans [8], in the assay with Botrytis cinerea [9], with Puccinia recondita [10], in the assay on Blumeria graminis [11] and in the assay with Rhizoctonia solani [12] was 0% in each case. Moreover, the Activity in the assay with Blumeria graminis [13], with Botrytis cinerea [14], with Pyricularia grisea [15], in the assay on Pyricularia grisea [16], in the assay with Phytophthora infestans [17] and in the assay on Puccinia recondita [18] was 0% in each case.

Turning to `C=C1CCC2(C(C)C)CC12` (stereo not drawn) [SABINENE], the Activity with Rhizoctonia solani [7], in the assay on Phytophthora infestans [8], in the assay with Botrytis cinerea [9], with Puccinia recondita [10], with Blumeria graminis [11] and with Rhizoctonia solani [12] was 0% throughout. The Activity with Blumeria graminis [13], in the assay on Botrytis cinerea [14], in the assay on Pyricularia grisea [15], in the assay on Pyricularia grisea [16], in the assay on Phytophthora infestans [17] and in the assay with Puccinia recondita [18] was 0% each time.

Consider `CC(C)=CC(=O)C[C@H](C)C1=CCC(C)=CC1` [TURMERONE], for which the Activity in the assay on Rhizoctonia solani [7], in the assay with Phytophthora infestans [8], in the assay with Botrytis cinerea [9], in the assay on Puccinia recondita [10], in the assay with Rhizoctonia solani [12] and in the assay on Blumeria graminis [13] was 0% in each case. Also, the Activity in the assay on Botrytis cinerea [14], with Pyricularia grisea [15], in the assay with Pyricularia grisea [16], in the assay with Phytophthora infestans [17] and in the assay with Puccinia recondita [18] was 0% each time.

Turning to `COc1cc(/C=C/C(=O)CC(=O)/C=C/c2ccc(O)c(OC)c2)ccc1O` [CURCUMIN], the Activity in the assay on Rhizoctonia solani [7] was found to be 85%; in the assay with Pyricularia grisea [19], 0%; in the assay on Phytophthora infestans [8], 100%; with Botrytis cinerea [9], 70%; in the assay on Puccinia recondita [10] it was 100%; with Phytophthora infestans [20] it was 57%. The Activity in the assay with Rhizoctonia solani [21] stood at 26%; in the assay on Blumeria graminis [11] it was 0%; in the assay with Rhizoctonia solani [12], 63%; with Puccinia recondita [22], 63%; in the assay with Pyricularia grisea [23], 0%; in the assay with Botrytis cinerea [24], 15%. The Activity in the assay with Blumeria graminis [13] is reported as 0%; in the assay with Rhizoctonia solani [25], 45%; with Botrytis cinerea [14], 40%; in the assay with Blumeria graminis [26] it was 0%; in the assay on Pyricularia grisea [15], 0%; in the assay on Phytophthora infestans [27], 85%. Besides, the Activity in the assay with Pyricularia grisea [16] stood at 0%; in the assay on Botrytis cinerea [28] it was 0%; with Blumeria graminis [29] it was 0%; in the assay with Puccinia recondita [30], 76%; with Phytophthora infestans [17] it was 100%; in the assay on Puccinia recondita [18] it was 100%.

As for `CC12CCC(CC1)C(C)(C)O2` [EUCALYPTOL], the Activity with Rhizoctonia solani [7], in the assay on Phytophthora infestans [8], in the assay on Botrytis cinerea [9], in the assay with Puccinia recondita [10], in the assay on Blumeria graminis [11] and in the assay with Rhizoctonia solani [12] was 0% each time. Further, the Activity with Blumeria graminis [13], in the assay on Botrytis cinerea [14], in the assay with Pyricularia grisea [15], with Pyricularia grisea [16], in the assay with Phytophthora infestans [17] and in the assay on Puccinia recondita [18] was 0% throughout.

Values taken from ChEMBL document CHEMBL3046793, “Fungicidal property of Curcuma longa L. rhizome-derived curcumin against phytopathogenic fungi in a greenhouse” (2003).
